Data taken from ChEMBL document CHEMBL3779767, “Identification of potent and selective MTH1 inhibitors” (Bioorg Med Chem Lett, 2016).
In brackets after ≈: the same amount, converted by molar mass. Activity calls are given as the source filed them. No cut-off for these calls is given here.

How the values were obtained:
[1] = target: Mitogen-activated protein kinase kinase kinase 4 (Homo sapiens) (UniProt Q9Y6R4); experiment: Inhibition of partial length human MAP3K4 expressed in bacterial system at 1 uM
Summary of the method: (§1)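 Single-point screen within a 97-kinase profiling panel, with the test compound at 1 µM.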

[2] = target: SRSF protein kinase 3 (Homo sapiens) (UniProt Q9UPE1); experiment: Inhibition of partial length human SRPK3 expressed in bacterial system at 1 uM
Chain of SRSF protein kinase 3 (Homo sapiens) (Q9UPE1 whole entry): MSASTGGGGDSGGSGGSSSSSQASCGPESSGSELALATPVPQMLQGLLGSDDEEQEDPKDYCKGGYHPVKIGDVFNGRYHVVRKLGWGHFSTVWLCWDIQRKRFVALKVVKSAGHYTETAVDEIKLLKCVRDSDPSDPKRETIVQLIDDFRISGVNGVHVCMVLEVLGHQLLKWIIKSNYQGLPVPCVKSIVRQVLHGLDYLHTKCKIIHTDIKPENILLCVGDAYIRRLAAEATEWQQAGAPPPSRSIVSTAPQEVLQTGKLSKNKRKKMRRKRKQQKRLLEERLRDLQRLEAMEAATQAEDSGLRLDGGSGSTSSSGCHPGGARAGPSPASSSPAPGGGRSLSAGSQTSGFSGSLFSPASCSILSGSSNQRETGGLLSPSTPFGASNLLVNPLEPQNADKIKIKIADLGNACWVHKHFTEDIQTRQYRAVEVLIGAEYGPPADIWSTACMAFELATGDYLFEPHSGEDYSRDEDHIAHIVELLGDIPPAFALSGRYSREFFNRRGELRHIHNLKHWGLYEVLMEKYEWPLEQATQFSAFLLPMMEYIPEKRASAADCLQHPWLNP
Summary of the method: (§2)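 Single-concentration screen across a panel of 97 kinases, with the test compound at 1 uM.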

[3] = target: Ephrin type-A receptor 2 (Homo sapiens) (UniProt P29317); experiment: Inhibition of partial length human EPHA2 expressed in bacterial system at 1 uM; summary of the method: as §1
[4] = target: Insulin receptor (Homo sapiens) (UniProt P06213); experiment: Inhibition of partial length human INSR expressed in mammalian system at 1 uM; summary of the method: as §1
Chain of Insulin receptor (Homo sapiens) (P06213 28-758 limits assumed): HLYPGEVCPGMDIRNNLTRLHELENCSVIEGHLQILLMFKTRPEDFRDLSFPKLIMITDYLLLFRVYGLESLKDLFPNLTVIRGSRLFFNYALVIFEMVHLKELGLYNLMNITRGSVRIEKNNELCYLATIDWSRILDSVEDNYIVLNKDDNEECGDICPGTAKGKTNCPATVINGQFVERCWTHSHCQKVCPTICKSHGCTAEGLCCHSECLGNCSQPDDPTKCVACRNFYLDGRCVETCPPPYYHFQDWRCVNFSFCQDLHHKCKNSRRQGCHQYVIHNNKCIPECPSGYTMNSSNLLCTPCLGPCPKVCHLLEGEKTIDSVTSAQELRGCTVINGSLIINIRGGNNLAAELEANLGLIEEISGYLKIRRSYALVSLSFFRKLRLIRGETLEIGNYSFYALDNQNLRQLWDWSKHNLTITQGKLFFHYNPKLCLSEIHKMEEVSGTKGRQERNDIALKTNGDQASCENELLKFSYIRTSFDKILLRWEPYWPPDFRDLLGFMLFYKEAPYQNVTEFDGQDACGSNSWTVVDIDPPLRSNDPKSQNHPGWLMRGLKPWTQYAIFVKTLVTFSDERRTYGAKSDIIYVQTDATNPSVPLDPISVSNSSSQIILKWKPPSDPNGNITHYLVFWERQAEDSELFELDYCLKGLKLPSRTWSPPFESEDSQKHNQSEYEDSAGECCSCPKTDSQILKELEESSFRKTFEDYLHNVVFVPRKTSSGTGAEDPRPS
Chain of Insulin receptor (Homo sapiens) (P06213 763-1382 limits assumed): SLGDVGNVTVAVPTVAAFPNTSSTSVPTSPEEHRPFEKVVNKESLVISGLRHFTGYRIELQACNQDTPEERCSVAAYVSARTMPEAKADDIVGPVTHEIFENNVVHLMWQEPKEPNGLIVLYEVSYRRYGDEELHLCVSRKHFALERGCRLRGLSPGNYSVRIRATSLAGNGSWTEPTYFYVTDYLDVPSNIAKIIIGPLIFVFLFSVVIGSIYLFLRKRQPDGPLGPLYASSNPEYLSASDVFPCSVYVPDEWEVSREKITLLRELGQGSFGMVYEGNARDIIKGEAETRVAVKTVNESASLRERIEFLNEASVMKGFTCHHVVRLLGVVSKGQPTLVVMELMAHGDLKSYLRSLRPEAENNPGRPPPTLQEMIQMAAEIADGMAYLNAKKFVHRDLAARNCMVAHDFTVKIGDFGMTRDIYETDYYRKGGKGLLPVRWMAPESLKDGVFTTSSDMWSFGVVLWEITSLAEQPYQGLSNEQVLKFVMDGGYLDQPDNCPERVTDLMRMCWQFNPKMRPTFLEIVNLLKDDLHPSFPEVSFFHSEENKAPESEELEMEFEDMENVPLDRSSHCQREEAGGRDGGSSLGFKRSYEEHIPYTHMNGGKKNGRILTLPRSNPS

[5] = target: Serine/threonine-protein kinase PLK3 (Homo sapiens) (UniProt Q9H4B4); experiment: Inhibition of partial length human PLK3 expressed in mammalian system at 1 uM; summary of the method: as §2
[6] = target: Serine/threonine-protein kinase PAK 2 (Homo sapiens) (UniProt Q13177); experiment: Inhibition of partial length human PAK2 expressed in bacterial system at 1 uM; summary of the method: as §2
[7] = target: Aurora kinase A (Homo sapiens) (UniProt O14965); experiment: Inhibition of partial length human Aurora A expressed in mammalian system at 1 uM; summary of the method: as §1
Liver microsome = experiment: Intrinsic clearance in human liver microsomes; format: ADME
[8] = target: MAP kinase-activated protein kinase 2 (Homo sapiens) (UniProt P49137); experiment: Inhibition of partial length human MAPKAPK2 expressed in bacterial system at 1 uM; summary of the method: as §1
[9] = target: Tyrosine-protein kinase JAK3 (Homo sapiens) (UniProt P52333); experiment: Inhibition of partial length human JAK3 JH1 catalytic domain expressed in mammalian system at 1 uM; summary of the method: as §1
[10] = target: Mitogen-activated protein kinase 3 (Homo sapiens) (UniProt P27361); experiment: Inhibition of partial length human ERK1 expressed in bacterial system at 1 uM; summary of the method: as §1
Chain of Mitogen-activated protein kinase 3 (Homo sapiens) (P27361 whole entry): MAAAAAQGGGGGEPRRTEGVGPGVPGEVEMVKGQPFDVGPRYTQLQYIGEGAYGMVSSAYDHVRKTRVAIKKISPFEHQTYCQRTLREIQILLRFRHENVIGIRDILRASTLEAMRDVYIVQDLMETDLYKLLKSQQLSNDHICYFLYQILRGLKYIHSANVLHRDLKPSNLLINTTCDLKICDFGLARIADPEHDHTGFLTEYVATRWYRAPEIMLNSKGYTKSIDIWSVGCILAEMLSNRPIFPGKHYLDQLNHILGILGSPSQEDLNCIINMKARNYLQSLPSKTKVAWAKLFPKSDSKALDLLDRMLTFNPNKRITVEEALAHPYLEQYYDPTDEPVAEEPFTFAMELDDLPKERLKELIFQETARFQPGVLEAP

[11] = target: Mitogen-activated protein kinase 8 (Homo sapiens) (UniProt P45983); experiment: Inhibition of partial length human JNK1 expressed in mammalian system at 1 uM; summary of the method: as §1
Chain of Mitogen-activated protein kinase 8 (Homo sapiens) (P45983 whole entry): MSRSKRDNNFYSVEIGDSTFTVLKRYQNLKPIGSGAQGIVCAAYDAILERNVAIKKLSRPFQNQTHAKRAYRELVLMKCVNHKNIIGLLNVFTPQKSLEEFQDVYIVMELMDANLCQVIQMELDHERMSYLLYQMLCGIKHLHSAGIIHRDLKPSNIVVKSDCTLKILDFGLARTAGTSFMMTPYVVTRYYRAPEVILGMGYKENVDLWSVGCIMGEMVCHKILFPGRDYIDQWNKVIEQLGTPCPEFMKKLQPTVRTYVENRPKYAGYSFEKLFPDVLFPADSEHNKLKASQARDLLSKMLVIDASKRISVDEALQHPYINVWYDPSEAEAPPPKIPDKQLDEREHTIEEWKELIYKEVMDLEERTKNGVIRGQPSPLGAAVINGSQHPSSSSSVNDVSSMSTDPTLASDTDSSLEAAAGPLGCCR

[12] = target: Serine/threonine-protein kinase PAK 1 (Homo sapiens) (UniProt Q13153); experiment: Inhibition of partial length human PAK1 expressed in bacterial system at 1 uM; summary of the method: as §2
[13] = target: Rho-associated protein kinase 2 (Homo sapiens) (UniProt O75116); experiment: Inhibition of partial length human ROCK2 expressed in mammalian system at 1 uM; summary of the method: as §2
[14] = target: Atypical kinase COQ8A, mitochondrial (Homo sapiens) (UniProt Q8NI60); experiment: Inhibition of partial length human ADCK3 expressed in bacterial system at 1 uM; summary of the method: as §1
[15] = target: Non-receptor tyrosine-protein kinase TYK2 (Homo sapiens) (UniProt P29597); experiment: Inhibition of partial length human TYK2 JH1catalytic domain expressed in mammalian system at 1 uM; summary of the method: as §2
[16] = target: Inhibitor of nuclear factor kappa-B kinase subunit beta (Homo sapiens) (UniProt O14920); experiment: Inhibition of partial length human IKKbeta expressed in mammalian system at 1 uM; summary of the method: as §1
MDA-MB-231 = experiment: Antiproliferative activity against human MDA-MB-231 cells assessed as change in phenotypic response up to 50 uM; format: functional, cell-based
[17] = Solubility of the compound in PBS at pH 7; format: physicochemical
Summary of the method: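 Aqueous solubility was determined in sodium phosphate buffer at pH 7.0.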

[18] = target: Cyclin-dependent kinase 16 (Homo sapiens) (UniProt Q00536); experiment: Inhibition of partial length human PCTK1 expressed in mammalian system at 1 uM; summary of the method: as §2
[19] = target: Serine/threonine-protein kinase pim-3 (Homo sapiens) (UniProt Q86V86); experiment: Inhibition of partial length human PIM3 expressed in bacterial system at 1 uM; summary of the method: as §2
[20] = target: MAP kinase-interacting serine/threonine-protein kinase 2 (Homo sapiens) (UniProt Q9HBH9); experiment: Inhibition of partial length human MKNK2 expressed in mammalian system at 1 uM; summary of the method: as §2
[21] = target: MAP kinase-interacting serine/threonine-protein kinase 1 (Homo sapiens) (UniProt Q9BUB5); experiment: Inhibition of partial length human MKNK1 expressed in mammalian system at 1 uM; summary of the method: as §2
[22] = target: Mitogen-activated protein kinase 11 (Homo sapiens) (UniProt Q15759); experiment: Inhibition of partial length human p38beta expressed in bacterial system at 1 uM; summary of the method: as §2
[23] = target: Aurora kinase B (Homo sapiens) (UniProt Q96GD4); experiment: Inhibition of partial length human Aurora B expressed in mammalian system at 1 uM; summary of the method: as §1
[24] = target: Ribosomal protein S6 kinase alpha-2 (Homo sapiens) (UniProt Q15349); experiment: Inhibition of N-terminal partial length human RSK2 kinase domain 1 expressed in mammalian system at 1 uM; summary of the method: as §1
[25] = target: Serine/threonine-protein kinase pim-2 (Homo sapiens) (UniProt Q9P1W9); experiment: Inhibition of partial length human PIM2 expressed in bacterial system at 1 uM; summary of the method: as §2
Chain of Serine/threonine-protein kinase pim-2 (Homo sapiens) (Q9P1W9 whole entry, looked up): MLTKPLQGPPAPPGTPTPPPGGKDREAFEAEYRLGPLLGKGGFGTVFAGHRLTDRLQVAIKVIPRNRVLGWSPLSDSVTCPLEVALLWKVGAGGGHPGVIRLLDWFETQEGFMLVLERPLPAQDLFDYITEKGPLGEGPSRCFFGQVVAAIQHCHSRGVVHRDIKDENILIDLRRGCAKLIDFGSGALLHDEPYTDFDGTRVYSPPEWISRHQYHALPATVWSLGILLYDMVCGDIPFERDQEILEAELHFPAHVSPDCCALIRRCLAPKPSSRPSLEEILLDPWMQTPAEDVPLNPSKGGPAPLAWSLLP

[26] = target: RAF proto-oncogene serine/threonine-protein kinase (Homo sapiens) (UniProt P04049); experiment: Inhibition of partial length human RAF1 expressed in bacterial system at 1 uM; summary of the method: as §2
[27] = target: Cyclin-dependent kinase 3 (Homo sapiens) (UniProt Q00526); experiment: Inhibition of partial length human CDK3 expressed in bacterial system at 1 uM; summary of the method: as §1
[28] = target: RAC-alpha serine/threonine-protein kinase (Homo sapiens) (UniProt P31749); experiment: Inhibition of partial length human AKT1 expressed in bacterial system at 1 uM; summary of the method: as §1
[29] = target: ALK tyrosine kinase receptor (Homo sapiens) (UniProt Q9UM73); experiment: Inhibition of partial length human ALK expressed in mammalian system at 1 uM; summary of the method: as §1
[30] = Fraction unbound in human plasma; format: ADME, cell-free
[31] = target: Receptor tyrosine-protein kinase erbB-2 (Homo sapiens) (UniProt P04626); experiment: Inhibition of partial length human ERBB2 expressed in mammalian system at 1 uM
Summary of the method: (§3)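 Single-concentration screen at 1 µM test concentration, run as part of a commercial binding/activity profiling panel covering 97 kinases.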

[32] = system: Mast/stem cell growth factor receptor Kit (Homo sapiens), P10721 [D816V]; experiment: Inhibition of partial length human KIT D816V mutant expressed in bacterial system at 1 uM; summary of the method: as §3
Chain of Mast/stem cell growth factor receptor Kit (Homo sapiens), P10721 [D816V] (P10721 whole entry D816V): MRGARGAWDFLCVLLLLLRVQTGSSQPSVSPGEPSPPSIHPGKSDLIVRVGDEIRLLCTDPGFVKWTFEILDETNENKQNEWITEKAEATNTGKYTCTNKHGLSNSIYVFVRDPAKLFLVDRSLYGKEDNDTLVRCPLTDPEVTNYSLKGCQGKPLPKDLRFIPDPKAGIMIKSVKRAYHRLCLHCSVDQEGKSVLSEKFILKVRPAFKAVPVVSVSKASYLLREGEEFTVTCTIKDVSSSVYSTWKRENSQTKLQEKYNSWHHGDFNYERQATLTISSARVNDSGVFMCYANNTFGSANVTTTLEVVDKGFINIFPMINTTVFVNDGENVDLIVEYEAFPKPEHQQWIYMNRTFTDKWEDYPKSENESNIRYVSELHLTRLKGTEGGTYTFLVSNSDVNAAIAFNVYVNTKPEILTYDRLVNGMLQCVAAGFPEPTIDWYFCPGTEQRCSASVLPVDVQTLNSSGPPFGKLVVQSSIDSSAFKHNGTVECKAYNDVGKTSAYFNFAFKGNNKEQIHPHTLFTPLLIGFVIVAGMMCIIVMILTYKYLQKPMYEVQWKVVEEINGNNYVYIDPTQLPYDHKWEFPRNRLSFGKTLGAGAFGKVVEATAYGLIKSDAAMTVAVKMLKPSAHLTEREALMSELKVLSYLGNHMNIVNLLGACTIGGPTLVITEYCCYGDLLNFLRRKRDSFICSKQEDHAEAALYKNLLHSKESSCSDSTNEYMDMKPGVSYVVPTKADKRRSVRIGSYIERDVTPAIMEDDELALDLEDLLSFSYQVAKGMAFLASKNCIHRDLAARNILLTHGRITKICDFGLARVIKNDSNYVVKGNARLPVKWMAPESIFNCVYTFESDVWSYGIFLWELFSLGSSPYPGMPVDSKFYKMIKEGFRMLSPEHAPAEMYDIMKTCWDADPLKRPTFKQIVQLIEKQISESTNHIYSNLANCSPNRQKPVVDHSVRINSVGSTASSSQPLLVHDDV

[33] = target: Mitogen-activated protein kinase 14 (Homo sapiens) (UniProt Q16539); experiment: Inhibition of partial length human p38alpha expressed in bacterial system at 1 uM; summary of the method: as §2
[34] = target: Serine/threonine-protein kinase PLK4 (Homo sapiens) (UniProt O00444); experiment: Inhibition of partial length human PLK4 expressed in mammalian system at 1 uM; summary of the method: as §2
Chain of Serine/threonine-protein kinase PLK4 (Homo sapiens) (O00444 whole entry): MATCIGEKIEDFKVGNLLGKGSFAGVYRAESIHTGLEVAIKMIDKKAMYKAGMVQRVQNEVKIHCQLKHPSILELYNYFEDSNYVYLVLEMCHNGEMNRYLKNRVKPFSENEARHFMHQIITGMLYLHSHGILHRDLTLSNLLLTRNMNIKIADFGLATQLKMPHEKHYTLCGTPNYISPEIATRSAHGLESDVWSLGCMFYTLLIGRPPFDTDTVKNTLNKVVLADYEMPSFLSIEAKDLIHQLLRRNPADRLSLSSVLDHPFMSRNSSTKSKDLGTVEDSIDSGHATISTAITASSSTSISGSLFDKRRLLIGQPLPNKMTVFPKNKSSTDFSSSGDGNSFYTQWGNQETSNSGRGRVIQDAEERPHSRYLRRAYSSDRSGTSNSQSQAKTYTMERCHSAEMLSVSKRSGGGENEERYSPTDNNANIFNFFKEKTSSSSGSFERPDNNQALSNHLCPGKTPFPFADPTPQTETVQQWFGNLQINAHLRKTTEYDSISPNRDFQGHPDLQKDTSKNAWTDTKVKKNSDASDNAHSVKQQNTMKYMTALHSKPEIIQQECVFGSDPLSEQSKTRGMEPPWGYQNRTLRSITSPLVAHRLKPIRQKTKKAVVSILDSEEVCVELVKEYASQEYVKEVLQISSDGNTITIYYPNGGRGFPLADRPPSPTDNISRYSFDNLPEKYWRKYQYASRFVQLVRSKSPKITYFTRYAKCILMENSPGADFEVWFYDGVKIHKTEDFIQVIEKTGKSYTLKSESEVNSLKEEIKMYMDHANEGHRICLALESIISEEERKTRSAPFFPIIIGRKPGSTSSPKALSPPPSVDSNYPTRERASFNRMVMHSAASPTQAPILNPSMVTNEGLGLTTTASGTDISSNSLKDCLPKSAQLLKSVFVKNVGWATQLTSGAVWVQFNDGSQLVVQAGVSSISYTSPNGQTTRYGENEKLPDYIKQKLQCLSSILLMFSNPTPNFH

[35] = target: Tyrosine-protein kinase ABL1 (Homo sapiens) (UniProt P00519); experiment: Inhibition of partial length human ABL1 expressed in mammalian system at 1 uM; summary of the method: as §1
[36] = Efflux ratio of permeability in MDCK cells; format: ADME, cell-based, Canis lupus familiaris; conditions: dog
Summary of the method: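 Permeability measured across a confluent MDCK cell monolayer, with the efflux ratio reported alongside the permeability value.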

[37] = target: Cyclin-dependent kinase 7 (Homo sapiens) (UniProt P50613); experiment: Inhibition of partial length human CDK7 expressed in mammalian system at 1 uM; summary of the method: as §1
[38] = target: Protein kinase C epsilon type (Homo sapiens) (UniProt Q02156); experiment: Inhibition of partial length human PRKCE expressed in mammalian system at 1 uM; summary of the method: as §2

For `Cc1cnc(N)nc1OCC(C)(C)CO`, the inhibition [1] was “inactive”, the inhibition [2] was “inactive” and the inhibition [3] was “inactive”. The inhibition [4] was “inactive”, the inhibition [5] was “inactive” and the inhibition [6] was “inactive”. For the same compound, the inhibition [7] was “inactive”, the CLH (Liver microsome) was 7.5 µL/min/mg and the inhibition [8] was “inactive”. The inhibition [9] was “inactive”, the inhibition [10] was “inactive” and the inhibition [11] was “inactive”. For the same compound, the inhibition [12] was “inactive”, the inhibition [13] was “inactive” and the inhibition [14] was “inactive”. The inhibition [15] was “inactive”, the inhibition [16] was “inactive” and the Activity (MDA-MB-231) was “inactive”. For the same compound, the solubility [17] was 75.6 µM (≈ 16 µg/mL), the inhibition [18] was “inactive” and the inhibition [19] was “inactive”. For the same compound, the inhibition [20] was “inactive”, the inhibition [21] was “inactive” and the inhibition [22] was “inactive”. The inhibition [23] was “inactive”, the inhibition [24] was “inactive” and the inhibition [25] was “inactive”. The inhibition [26] was “inactive”, the inhibition [27] was “inactive” and the inhibition [28] was “inactive”. For the same compound, the inhibition [29] was “inactive”, the fraction unbound [30] was 0.46 and the inhibition [31] was “inactive”. For the same compound, the inhibition [32] was “inactive”, the inhibition [33] was “inactive” and the inhibition [34] was “inactive”. The inhibition [35] was “inactive”, the efflux ratio [36] was 0.8 and the inhibition [37] was “inactive”. The inhibition [38] was “inactive”.
